# Rtt109 HAT inh: inhibitors of Candida albicans Rtt109/Vps75 histone acetyltransferase. purified Rtt109/Vps75, ThioGlo CoA-SH fluorescence, 4 h. inhibition, % at 34.9 µM. actives 0.16% (n = 330,000);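 active means inhibition of at least 50% in every replicate; inconclusive means best replicate reaches 50% inhibition but some replicates fall short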
# Target sequence (Q5AAJ8 whole entry, looked up): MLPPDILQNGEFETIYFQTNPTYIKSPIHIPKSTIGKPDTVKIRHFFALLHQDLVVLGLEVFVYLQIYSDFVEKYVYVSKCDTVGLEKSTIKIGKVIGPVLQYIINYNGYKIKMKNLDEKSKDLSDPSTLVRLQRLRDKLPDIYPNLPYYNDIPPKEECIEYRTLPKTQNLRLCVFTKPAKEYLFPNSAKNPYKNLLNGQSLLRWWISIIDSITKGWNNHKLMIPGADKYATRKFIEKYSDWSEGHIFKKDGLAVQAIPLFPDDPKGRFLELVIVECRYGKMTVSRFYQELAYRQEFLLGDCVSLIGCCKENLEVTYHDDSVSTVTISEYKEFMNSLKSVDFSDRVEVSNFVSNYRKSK
# SR-BI uptake up: SR-BI HDL lipid transfer activation; activation, % at 12.5 µM; actives 0.096% (n = 320,000); CHO ldlA[mSR-BI] cells, DiI-HDL uptake fluorescence, 3 h; 100 = double the neutral-control signal;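 active means mean replicate activation of at least 60% and every replicate at or above 60%; inconclusive means mean or all-replicate condition met, but not both; inactive means mean below 60% and not all replicates reaching 60%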;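 further: 0% = median plate neutral-control signal and 100% = twice that signal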
#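 Material: SR-BI-overexpressing, LDLR-lacking CHO cells; schedule: compound exposure 3 h, 37 °C; reagent: DiI-labelled HDL at 10 µg/mL final; technique: bottom-read fluorescence, 550/595 nm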
# Env fusion inh: blocks HIV Env-driven cell-cell fusion; actives 1.1% (n = 360,000); inhibition, % at 12.3 µM; HeLa-JRFL Env/CEM21 cell fusion, luciferase;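 active means mean replicate inhibition score of at least 50 and every replicate individually at or above 50; inconclusive means only one of the two criteria met; inactive means mean below 50 and not all replicates reaching 50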;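 further: 0% = plate neutral controls and 100% = maraviroc near 300 nM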
# SR-BI DiI inh: blocks mouse SR-BI lipid uptake from DiI-HDL; ldlA[mSR-BI] CHO cells, DiI-HDL uptake fluorescence, 3 h; actives 0.96% (n = 320,000); inhibition, % at 12.5 µM; Q61009;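 active means mean replicate inhibition of at least 70% and a set share of replicates each scoring 70 or more; inconclusive means meets just one of the two criteria; inactive means fails both criteria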;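 further: 0% = median of neutral control wells and 100% = median of positive control wells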
# PglD inh: inhibitors of Campylobacter jejuni PglD acetyltransferase. purified PglD enzyme, DTNB colorimetric CoA detection. inhibition, % at 12.5 µM. actives 0.098% (n = 360,000); in the data active means inhibition above about 16%, passing the limit was not always enough; inconclusive means no clear call, values can overlap the other calls
# N-glyco inh: blocks N-linked glycosylation in D54 reporter cells; actives 0.23% (n = 360,000); reporter increase, % at 12.5 µM; D54 ERlucT glycosylation luciferase reporter, 24 h; percent of 100 nM tunicamycin response;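 active means mean luciferase reporter signal, scaled so untreated is 0 and the glycosylation-blocking control 100, at or above a set limit in every replicate; inconclusive means mean reaches the limit but not every replicate does; inactive means mean below the limit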;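 further: luciferase carries N-glycosylation sites so blocking glycosylation raises the light; 0% = median of neutral control wells and 100% = median of 100 nM tunicamycin wells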
# * hit, by the source's call; ? = inconclusive; nt = no result given; [ ] = another dose, or the depositor's remark. Compounds with a hit are over-represented: about 1.9% of the library has one in this group of screens.
SMILES,Rtt109 HAT inh,SR-BI uptake up,Env fusion inh,SR-BI DiI inh,PglD inh,N-glyco inh
Cc1nn(-c2ccccc2)c(N2CCCC2)c1/C=N/NC(=O)c1cc(-c2ccccc2)nc2ccccc12,-1,-88,-6,88*,-1,0
COc1ccc(Cl)cc1C1=NOC2(CCC2)C(=O)N1Cc1ccc(NC(C)=O)cc1,nt,nt,67*,nt,2,3
CCOC(=O)c1cc(NC(=O)N(CC)C2CCCCC2)c(C)nc1C,-7,-77,nt,77*,nt,-1
O=C1c2ccc(Br)cc2C(=O)N1c1ccc(Cl)cn1,2,7,-5,-7,-2,2
COc1ccc(C(=O)Nc2cccc(OC(=O)c3ccc(C)c(C)c3)c2)cc1,4,-6,nt,6,0,-3
CCCn1c2ccc(/C(C)=N\O)cc2c2cc(/C(C)=N/O)ccc21,3,-101,nt,101*,nt,7
Cc1onc(-c2ccccc2)c1C(=O)Nc1ncc([N+](=O)[O-])s1,5,20,72*,-20,-4,-1
C[C@H](CO)N1C[C@H](C)[C@H](CN(C)C(=O)c2ccccc2)OCCCC[C@H](C)Oc2ccc(NC(=O)C3CCCCC3)cc2C1=O,nt,nt,-11[16.7 µM],nt,-1,nt
O=C(NCC(c1cccs1)N1CCOCC1)c1cc(-c2ccc(F)cc2)nc2ccccc12 (stereo not given),3,-84,-24,84*,nt,-4
COc1cc(NC(=O)c2ccc(Cl)cc2Cl)ccc1NC(=O)c1cccs1,-17,-73,-97,73*,6,-1
C[C@@H]1CN([C@H](C)CO)C(=O)c2cccc(NC(=O)c3ccncc3)c2O[C@H]1CN(C)Cc1ccc(Cl)c(Cl)c1,nt,nt,75*[16.7 µM],nt,1,nt
O=C(Nc1c(C(=O)c2ccccc2)oc2ccccc12)c1cc(-c2ccccc2O)n[nH]1,9,-74,7,74*,nt,-3
COc1cc2cc(C(=O)Nc3ccc4c(c3)OCCO4)[nH]c2cc1OC,?,-71,-24,?,3,-15
C[C@@H]1CCCCO[C@@H](CN(C)C(=O)Nc2ccc3c(c2)OCO3)[C@H](C)CN([C@H](C)CO)C(=O)c2cc(N(C)C)ccc2O1,nt,nt,-5[16.7 µM],nt,nt,nt
COCC(=O)Nc1ccc2c(c1)OC[C@@H](C)N(Cc1ccccc1)C[C@H](C)[C@@H](OC)CN(C)C2=O,nt,nt,nt,nt,3,nt
COc1cc2c(cc1NC(=O)c1cc(-c3cccnc3)nc3ccc(C)cc13)oc1ccccc12,-5,-78,nt,78*,nt,3
C[C@@H]1CN([C@@H](C)CO)C(=O)c2cccc(NS(=O)(=O)c3cccs3)c2O[C@@H]1CN(C)Cc1ccc(C(F)(F)F)cc1,nt,nt,68*[16.7 µM],nt,2,nt
COc1cc(C)cc(C(=O)C=Cc2ccccc2)c1O,5,-18,-123,18,8,31*
COc1ccc(C#Cc2ccc([C@@H]3[C@@H](CO)N4CCCCN(S(=O)(=O)c5cn(C)cn5)C[C@@H]34)cc2)cc1,nt,nt,nt,nt,-3,nt
O=S(=O)(NCCN1CCCC1)c1ccc(Cl)cc1,-4,-7,-5,7,-1,1
COc1ccc(CN(C)C[C@H]2Oc3c(NC(=O)NC(C)C)cccc3C(=O)N([C@@H](C)CO)C[C@H]2C)cc1,nt,nt,nt,nt,16*,nt
O=C(NCc1cccc2[nH]ccc12)C1CCC(=O)N(CCc2ccccc2)C1 (stereo not given),1,120*,-3,-120,0,3
CCCC#Cc1cnc2c(c1)C(=O)N([C@@H](C)CO)C[C@@H](C)[C@@H](CN(C)C(=O)C1CCC1)O2,nt,nt,12[16.7 µM],nt,5,nt
COc1ccccc1-c1cn(CC[C@H]2CC[C@@H](NC(=O)NC(C)C)[C@@H](CO)O2)nn1,nt,nt,1[16.7 µM],nt,1,nt
Cc1ccc(NC(=O)COC(=O)CCc2c[nH]c3ccccc23)cc1,nt,nt,19,nt,-4,3
SMILES,Rtt109 HAT inh,SR-BI uptake up,Env fusion inh,SR-BI DiI inh,PglD inh,N-glyco inh
Cc1cccc(-n2c(CNC(=O)COc3ccccc3)nnc2SCC(=O)Nc2nccs2)c1,-9,-17,nt,17,-1,-1
O=C(CN1CCN(c2ccccn2)CC1)Nc1ccc([N+](=O)[O-])cc1C(=O)Nc1ccccc1F,-1,-1,60*,1,4,-4
C[C@@H]1CN([C@@H](C)CO)C(=O)Cc2cc(NS(=O)(=O)c3ccccc3)ccc2O[C@H]1CN(C)S(=O)(=O)c1ccc(Cl)cc1,nt,nt,0[16.7 µM],nt,1,nt
O=C1C(NS(=O)(=O)c2cccs2)=C(N2CCN(c3cccc(Cl)c3)CC2)C(=O)c2ccccc21,0,-81,nt,81*,-1,2
COc1ccc(C2=Nn3c(nnc3-c3ccco3)SC2)cc1,13,-28,-16,28,0,25*
C[C@H](CO)N1C[C@H](C)[C@H](CN(C)S(C)(=O)=O)OCCCC[C@H](C)Oc2ccc(NS(=O)(=O)c3cccs3)cc2C1=O,nt,nt,-4[16.7 µM],nt,2,nt
CCC(=O)Nc1ccc2c(c1)C(=O)N(C)[C@@H]1CC[C@H](CC(=O)NCCc3ccncc3)O[C@H]1CO2,nt,nt,-9[16.7 µM],nt,0,nt
CSc1ccccc1NC(=O)c1cc(S(=O)(=O)N(C)C)ccc1N1CCCC1,2,29,4,-29,-2,0
Cc1c(C(=O)N2CCC[C@H]2CO)oc2c(F)cccc12,57*,12,-27,-12,-25,2
CCOc1cc(Br)cc(/C=N/NC(=O)c2cccnc2)c1O,4,-80,12,80*,4,0
COC(=O)c1ccc(NC(=O)c2sc3nc(-c4ccccc4)cn3c2C)cc1,-4,-40,-27,40,-3,-7
C[C@@H]1CCCCO[C@@H](CN(C)S(=O)(=O)c2cn(C)cn2)[C@H](C)CN([C@@H](C)CO)C(=O)c2cc(NS(=O)(=O)c3ccccc3)ccc2O1,nt,nt,-5[16.7 µM],nt,2,nt
O=C(C[C@@H]1C=C[C@H](NS(=O)(=O)c2ccccc2)[C@H](CO)O1)NCc1ccncn1,nt,nt,-7[16.7 µM],nt,-3,nt
C[C@@H]1CN([C@@H](C)CO)C(=O)c2cc(C#Cc3ccncc3)cnc2O[C@@H]1CN(C)S(=O)(=O)c1ccccc1F,nt,nt,36[16.7 µM],nt,4,nt
Cc1cccc(-c2cc3nc4c(c(N5CCOCC5)n3n2)CCCC4)c1,21,-53,nt,53,-2,-11
CN1CCN(C(=O)C[C@@H]2CC[C@@H]3[C@H](COC[C@H](O)CN3C(=O)Nc3ccc(F)cc3)O2)CC1,nt,nt,12[16.7 µM],nt,-2,nt
COc1ccc(C(=O)Nc2ccc(NC(=O)c3cccc(F)c3)cn2)cc1,-1,-76,-2,76*,4,-1
CCN(CC)c1ccc(C2Nc3cccc4cccc(c34)N2)c(O)c1,5,-114,nt,114*,-1,4
C[C@H](CO)N1C[C@H](C)[C@@H](CN(C)Cc2ccc(Cl)c(Cl)c2)Oc2ccc(NS(=O)(=O)c3ccc(Cl)cc3)cc2C1=O,nt,nt,13[16.7 µM],nt,1,nt
CCc1ccc(C(=O)CN2C(=O)NC(C)(c3ccc(C)cc3)C2=O)cc1 (stereo not given),13,32,69*,-32,2,0
O=C(c1ccccc1-c1ccccc1)N1CCN(c2ccccn2)CC1,-16,-3,15,3,-3,50*
Clc1ccccc1CSc1nnc(-c2ccccn2)n1Cc1ccco1,3,0,66*,0,-6,-3
O=[N+]([O-])c1cccc(COc2cccc(CN3CCCC3)c2)c1,-5,6,60*,-6,3,2

# High-throughput results deposited in PubChem BioAssay by Broad Institute.
